Measurements: ChEMBL document CHEMBL4732055, “Discovery of fast-acting dual-stage antimalarial agents by profiling pyridylvinylquinoline chemical space via copper catalyzed azide-alkyne cycloadditions” (Eur J Med Chem, 2021)
pEC50, pIC50: −log10 of the molar value. The source made the active and inactive calls. The rule behind the calls is not given here.

Experiments:
Plasmodium falciparum [1] = assay: Antiplasmodial activity against chloroquine-resistant Plasmodium falciparum Dd2 infected in erythrocytes assessed as reduction in parasite growth after 72 hrs by SYBR green I staining based fluorescence assay; type: functional, organism-based; settings: Dd2, Erythrocyte
Method in brief: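 Asexual P. falciparum cultures at 1% parasitemia and 1% hematocrit, given serial dilutions in DMSO (0.1% maximum), were incubated 72 h at 37 °C in 5% CO2. Plates were frozen, thawed and lysed with Tris/saponin/EDTA/Triton X-100 buffer containing SYBR Green I, then kept 1 h dark at room temperature. Fluorescence was read at 485 excitation/530 emission. EC50 came from non-linear dose-response curves.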

Plasmodium falciparum [2] = assay: Antiplasmodial activity against chloroquine-sensitive Plasmodium falciparum 3D7 infected in erythrocytes assessed as reduction in parasite growth after 72 hrs by SYBR green I staining based fluorescence assay; type: functional, organism-based; settings: 3D7, Erythrocyte
Method in brief: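 Compound dilutions in DMSO (max 0.1% DMSO) added to P. falciparum culture at 1% parasitemia, 1% hematocrit; 72 h at 37 °C, 5% CO2. Plates frozen, thawed, lysed with buffer containing saponin, Triton X-100, EDTA and SYBR Green I; 1 h dark at room temperature; fluorescence ex 485/em 530. EC50 from non-linear dose-response curves.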

HepG2 = assay: Cytotoxicity against human HepG2 cells assessed as reduction in cell viability after 48 hrs by MTS assay; type: cell-based; settings: HepG2, 48 h
Method in brief: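 HepG2 cells seeded at 2250 per well, grown 24 h at 37 °C, 5% CO2. Serial compound dilutions starting at 25 μM added for a further 48 h. MTS reagent added for 3 h at 37 °C; viability read as absorbance at 490 nm.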

[3] = Stability in mouse liver microsomes assessed as parent compound remaining at 1 uM after 15 mins in presence of NADPH regenerating system by LC/MS analysis; type: ADME, Microsome; settings: read-out: Stabilty
Method in brief: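 Compound at 1 μM final (from 25 μM DMSO stock) with 0.5 mg/mL mouse liver microsomes, NADPH-regenerating system (1.3 mM NADP, 3.3 mM glucose 6-phosphate, 3.3 mM MgCl2, 0.4 U/mL G6PDH) in 0.1 M potassium phosphate pH 7.4, 37 °C with shaking. Aliquots quenched in cold acetonitrile, centrifuged, quantified by LC/MS as percent parent remaining relative to T = 0; CLint and t1/2 reported.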

Plasmodium falciparum [4] = assay: Antiplasmodial activity against synchronized chloroquine-resistant Plasmodium falciparum Dd2 assessed as prevention of parasite cell cycle progression at 5 times of EC50 treated with compound at 6 to 30 hrs post invasion and measured after 12 hrs by Giemsa staining-based microscopic analysis; type: functional, organism-based
Method in brief: (§1)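 Samples taken at 12 h intervals were made into Giemsa-stained thin smears and scored by microscopy for intraerythrocytic stage and development, against untreated control cultures.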

Plasmodium falciparum [5] = assay: Antiplasmodial activity against synchronized chloroquine-resistant Plasmodium falciparum Dd2 assessed as effect on schizont maturation and reinvasion of merozoite at 5 times of EC50 treated with compound at 42 hrs post invasion and measured after 12 hrs by Giemsa staining-based microscopic analysis; type: functional, organism-based; method in brief: as §1
Plasmodium falciparum [6] = assay: Antiplasmodial activity against synchronized chloroquine-resistant Plasmodium falciparum Dd2 assessed as morphological changes at 5 times of EC50 treated with compound at 6 hrs post invasion and measured after 12 hrs by Giemsa staining-based microscopic analysis; type: functional, organism-based; method in brief: as §1
Plasmodium falciparum [7] = assay: Antiplasmodial activity against synchronized chloroquine-resistant Plasmodium falciparum Dd2 assessed as reduction in DNA content at 5 times of EC50 treated with compound at 6 to 30 hrs post invasion measured after 12 hrs by YOYO-1 staining-based flow cytometric analysis; type: functional, organism-based
Plasmodium falciparum [8] = assay: Antiplasmodial activity against synchronized chloroquine-resistant Plasmodium falciparum Dd2 assessed as reduction in DNA content at 5 times of EC50 treated with compound at 42 hrs post invasion measured after 12 hrs by YOYO-1 staining-based flow cytometric analysis; type: functional, organism-based
Plasmodium falciparum [9] = assay: Antiplasmodial activity against synchronized chloroquine-resistant Plasmodium falciparum Dd2 assessed as appearance of large vacuoles at 5 times of EC50 treated with compound at 6 to 42 hrs post invasion and measured after 12 hrs by Giemsa staining-based microscopic analysis; type: functional, organism-based; method in brief: as §1
Plasmodium falciparum [10] = assay: Parasiticidal activity against chloroquine-resistant Plasmodium falciparum Dd2 infected in erythrocytes assessed as reduction in parasitemia at 5 times of EC50 incubated for 6 to 12 hrs followed by compound washout and then incubated for 96 hrs by Giemsa staining based microscopic analysis; type: functional, organism-based; settings: time 6-12 hrs
Plasmodium falciparum [11] = assay: Antiplasmodial activity against early stage (II/III) gametocytes of Plasmodium falciparum 3D7 harboring luc7 incubated for 72 hrs by ONE-Glo luciferase assay; type: functional, organism-based; settings: 3D7, 72 h
Method in brief: (§2)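 Gametocytes of the 3D7 luc7 line were induced by nutrient starvation and cleared of asexual parasites with heparin-treated medium. Stage II-III or IV-V gametocytes were Percoll-purified, and 50,000 per well were exposed 72 h to a 19-point gradient (0.038 nM to 10 μM). Read-out was ONE-Glo luciferase after 5 min with reagent. EC50 came from four-parameter variable-slope nonlinear regression.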

Plasmodium falciparum [12] = assay: Antiplasmodial activity against late stage (IV/V) gametocytes of Plasmodium falciparum 3D7 harboring luc7 incubated for 72 hrs by ONE-Glo luciferase assay; type: functional, organism-based; settings: 3D7, 72 h; method in brief: as §2
Hemozoin [13] = assay: Inhibition of beta-hematin formation after 16 hrs by inverted microscopic analysis
Plasmodium falciparum [14] = assay: Antimalarial activity against Plasmodium falciparum RKL9 gametocytes incubated for 48 hrs by Giemsa staining based assay; type: functional, organism-based; settings: RKL9, 48 h
Plasmodium falciparum [15] = assay: Parasiticidal activity against chloroquine-resistant Plasmodium falciparum Dd2 infected in erythrocytes assessed as reduction in parasitemia at 50 nM incubated for 24 to 48 hrs followed by compound washout and then incubated for 96 hrs by Giemsa staining based microscopic analysis; type: functional, organism-based; settings: time 24-48 hrs
Plasmodium falciparum [16] = assay: Parasiticidal activity against chloroquine-resistant Plasmodium falciparum Dd2 infected in erythrocytes assessed as reduction in parasitemia at 6.6 nM incubated for 6 to 12 hrs followed by compound washout and then incubated for 96 hrs by Giemsa staining based microscopic analysis; type: functional, organism-based; settings: time 6-12 hrs
Hemozoin [17] = assay: Inhibition of beta-hematin formation at 12.5 to 200 uM after 16 hrs by inverted microscopic analysis; settings: dose 12.5-200 µM

| SMILES | pEC50 (Plasmodium falciparum [1]) | pEC50 (Plasmodium falciparum [2]) | pEC50 (HepG2) | further results |
| --- | --- | --- | --- | --- |
| Clc1ccc2nc(/C=C/c3ccncc3)cc(NCCCCn3cc(CN4CCCCC4)nn3)c2c1 | 7.40 | 7.15 | 5.26 | remaining at 0.25 h, 1 µM [3]: < 50%; Activity (Plasmodium falciparum [4]): Active; Activity (Plasmodium falciparum [5]): inactive; Activity (Plasmodium falciparum [6]): inactive; Activity (Plasmodium falciparum [7]): Active; Activity (Plasmodium falciparum [8]): inactive; Activity (Plasmodium falciparum [9]): Active; Activity (Plasmodium falciparum [10]): Active; pEC50 (Plasmodium falciparum [11]): 6.02; pEC50 (Plasmodium falciparum [12]): 6.05; inhibition (Hemozoin [13]): Dose-dependent effect |
| O=C(Cn1cc(COc2ccc(Br)cc2)nn1)NCCNc1ccnc2cc(Cl)ccc12 |  |  |  | pIC50 (Plasmodium falciparum [14]): 5.07 |
| O=C1c2ccccc2C(=O)N1Cc1cn(-c2cc(/C=C/c3ccncc3)nc3ccc(Cl)cc23)nn1 | 5.06 |  |  |  |
| CN1CCN(Cc2cn(CCNc3cc(/C=C/c4ccncc4)nc4ccc(Cl)cc34)nn2)CC1 | < 5.00 |  |  |  |
| CCN(CC)Cc1cn(-c2cc(/C=C/c3ccncc3)nc3ccc(Cl)cc23)nn1 | 5.88 |  |  |  |
| Clc1ccc2nc(/C=C/c3ccncc3)cc(NCCn3cc(CN4CCCC4)nn3)c2c1 | 5.53 |  |  |  |
| Clc1ccc2nc(/C=C/c3ccncc3)cc(-n3cc(CN4CCOCC4)nn3)c2c1 | < 5.00 |  |  |  |
| Clc1ccc2nc(/C=C/c3ccncc3)cc(NCCn3cc(Cn4cccn4)nn3)c2c1 | 5.93 |  |  |  |
| OCCN1CCN(Cc2cn(CCCCNc3cc(/C=C/c4ccncc4)nc4ccc(Cl)cc34)nn2)CC1 | 6.17 | 6.19 | < 4.60 |  |
| Clc1ccc2nc(/C=C/c3ccncc3)cc(-n3cc(CN4CCCCC4)nn3)c2c1 | 5.91 |  |  |  |
| C[C@H]1[C@@H](O)O[C@@H]2O[C@@]3(C)CC[C@H]4[C@H](C)CC[C@@H]1[C@@]24OO3 |  |  |  | Activity (Plasmodium falciparum [15]): Active |
| O=C1C(O)=C([C@H]2CC[C@H](c3ccc(Cl)cc3)CC2)C(=O)c2ccccc21 |  |  |  | Activity (Plasmodium falciparum [16]): Active |
| Clc1ccc2nc(/C=C/c3ccncc3)cc(NCCCCn3cc(CN4CCCC4)nn3)c2c1 | 6.16 | 6.28 | < 4.60 |  |
| OCCN1CCN(Cc2cn(CCNc3cc(/C=C/c4ccncc4)nc4ccc(Cl)cc34)nn2)CC1 | 5.37 |  |  |  |
| Clc1ccc2nc(/C=C/c3ccncc3)cc(NCCn3cc(CN4CCOCC4)nn3)c2c1 | 5.73 |  |  |  |
| CCN(CC)CCCC(C)Nc1ccnc2cc(Cl)ccc12 (stereo unspecified) |  |  |  | inhibition (Hemozoin [17]): Active |
| Clc1ccc2nc(/C=C/c3ccncc3)cc(-n3cc(CN4CCCC4)nn3)c2c1 | 5.78 |  |  |  |
| OCCN1CCN(Cc2cn(-c3cc(/C=C/c4ccncc4)nc4ccc(Cl)cc34)nn2)CC1 | 5.78 |  |  |  |
| Clc1ccc2nc(/C=C/c3ccncc3)cc(NCCCCn3cc(CN4CCOCC4)nn3)c2c1 | 6.77 | 6.64 | < 4.60 | remaining at 0.25 h, 1 µM [3]: < 50% |
| O=C1S/C(=C\c2ccccc2)C(=O)N1Cc1cn(CCCCNc2cc(/C=C/c3ccncc3)nc3ccc(Cl)cc23)nn1 | 6.22 | 6.48 | < 4.60 |  |
| CN1CCN(Cc2cn(CCCCNc3cc(/C=C/c4ccncc4)nc4ccc(Cl)cc34)nn2)CC1 | 6.80 | 6.80 | 4.80 | remaining at 0.25 h, 1 µM [3]: < 50% |
| Clc1ccc2nc(/C=C/c3ccncc3)cc(NCCn3cc(CN4CCCCC4)nn3)c2c1 | 6.26 | 6.33 | 4.87 |  |
| O=C1S/C(=C\c2ccccc2)C(=O)N1Cc1cn(CCNc2cc(/C=C/c3ccncc3)nc3ccc(Cl)cc23)nn1 | 6.62 | 6.36 | 5.24 | remaining at 0.25 h, 1 µM [3]: < 50% |
| O=C1c2ccccc2C(=O)N1Cc1cn(CCCCNc2cc(/C=C/c3ccncc3)nc3ccc(Cl)cc23)nn1 | 6.00 |  |  |  |
| CCN(CC)Cc1cn(CCNc2cc(/C=C/c3ccncc3)nc3ccc(Cl)cc23)nn1 | 5.88 |  |  |  |
| CN1CCN(Cc2cn(-c3cc(/C=C/c4ccncc4)nc4ccc(Cl)cc34)nn2)CC1 | < 5.00 |  |  |  |
| Clc1ccc2nc(/C=C/c3ccncc3)cc(NCCCCn3cc(Cn4cccn4)nn3)c2c1 | 6.46 | 6.55 | 4.67 | remaining at 0.25 h, 1 µM [3]: < 50% |
| O=C1c2ccccc2C(=O)N1Cc1cn(CCNc2cc(/C=C/c3ccncc3)nc3ccc(Cl)cc23)nn1 | 5.97 |  |  |  |
